Measured values: ChEMBL document CHEMBL1146742, “A-420983: a potent, orally active inhibitor of lck with efficacy in a model of transplant rejection” (Bioorg Med Chem Lett, 2004)

How the values were obtained:
[1] = species on record: Homo sapiens; assay: Inhibition of anti-CD3 mAb induced inter leukein-2 production in human whole blood was evaluated; type: functional, organism-based
[2] = target: T1, Interleukin-2 (Mus musculus) (UniProt P04351); assay: Percent inhibition of interleukin-2 production by compound was measured after 18 hours of oral administration in mice; type: functional, organism-based; details: concentration not given here
T1 sequence (whole entry): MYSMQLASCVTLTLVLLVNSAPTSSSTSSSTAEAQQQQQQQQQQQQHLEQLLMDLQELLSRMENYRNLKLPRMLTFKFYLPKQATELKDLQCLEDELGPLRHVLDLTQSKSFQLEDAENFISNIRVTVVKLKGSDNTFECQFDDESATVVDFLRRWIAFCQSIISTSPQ

[3] = target: T1, Interleukin-2 (Mus musculus); assay: Effective concentration to suppress interleukin-2 production was measured after 2.5 hours of oral administration in mice; type: functional, organism-based
[4] = target: T1, Interleukin-2 (Mus musculus); assay: Percent inhibition of interleukin-2 production by compound was measured after 8 hours of oral administration in mice; type: functional, organism-based; details: concentration not given here
[5] = Plasma clearance was determined in mouse after 5 mg/kg (i.v.) and 6 mg/kg (p.o.) administration; type: ADME, organism-based; details: iv, read-out: Clp (converted)
Summary of the method: (§1)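 Pharmacokinetics were measured in mouse (5 mg/kg iv, 6 mg/kg po) and dog (1 mg/kg iv, 5 mg/kg po). Reported parameters were Cmax (ng/mL), Tmax (h), Vd (L/kg), plasma clearance (L/h/kg), elimination half-life (h) and oral bioavailability F (%).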

[6] = Half life was determined in mouse after 5 mg/kg (i.v.) and 6 mg/kg (p.o.) administration; type: ADME, organism-based; details: in vivo; summary of the method: as §1
[7] = Bioavailability was determined in dog after 1 mg/kg (i.v.) and 5 mg/kg (p.o.) administration; type: ADME, organism-based, Canis lupus familiaris; details: in vivo, po; summary of the method: as §1
[8] = Volume of distribution was determined in mouse after 5 mg/kg (i.v.) and 6 mg/kg (p.o.) administration; type: ADME, organism-based; details: in vivo, iv; summary of the method: as §1
[9] = Volume of distribution was determined in dog after 1 mg/kg (i.v.) and 5 mg/kg (p.o.) administration; type: ADME, organism-based, Canis lupus familiaris; details: in vivo, iv; summary of the method: as §1
[10] = Time to reach maximum plasma concentration was determined in dog after 1 mg/kg (i.v.) and 5 mg/kg (p.o.) administration; type: ADME, organism-based, Canis lupus familiaris; details: po; summary of the method: as §1
[11] = Half life was determined in dog after 1 mg/kg (i.v.) and 5 mg/kg (p.o.) administration; type: ADME, organism-based, Canis lupus familiaris; details: in vivo; summary of the method: as §1
[12] = Time to reach maximum plasma concentration was determined in mouse after 5 mg/kg (i.v.) and 6 mg/kg (p.o.) administration; type: ADME, organism-based; details: po; summary of the method: as §1
[13] = Bioavailability was determined in mouse after 5 mg/kg (i.v.) and 6 mg/kg (p.o.) administration; type: ADME, organism-based; details: in vivo, po; summary of the method: as §1
[14] = Maximum plasma concentration of compound was determined in dog after 1 mg/kg (i.v.) and 5 mg/kg (p.o.) administration; type: ADME, organism-based, Canis lupus familiaris; details: po; summary of the method: as §1
[15] = Plasma clearance was determined in dog after 1 mg/kg (i.v.) and 5 mg/kg (p.o.) administration; type: ADME, organism-based, Canis lupus familiaris; details: iv; summary of the method: as §1
[16] = target: Vascular endothelial growth factor receptor 2 (Homo sapiens, UniProt P35968); assay: Inhibition of vascular endothelial growth factor receptor 2 activity with 1 mM ATP and biotinylated lck peptide
Chain of Vascular endothelial growth factor receptor 2 (P35968 whole entry): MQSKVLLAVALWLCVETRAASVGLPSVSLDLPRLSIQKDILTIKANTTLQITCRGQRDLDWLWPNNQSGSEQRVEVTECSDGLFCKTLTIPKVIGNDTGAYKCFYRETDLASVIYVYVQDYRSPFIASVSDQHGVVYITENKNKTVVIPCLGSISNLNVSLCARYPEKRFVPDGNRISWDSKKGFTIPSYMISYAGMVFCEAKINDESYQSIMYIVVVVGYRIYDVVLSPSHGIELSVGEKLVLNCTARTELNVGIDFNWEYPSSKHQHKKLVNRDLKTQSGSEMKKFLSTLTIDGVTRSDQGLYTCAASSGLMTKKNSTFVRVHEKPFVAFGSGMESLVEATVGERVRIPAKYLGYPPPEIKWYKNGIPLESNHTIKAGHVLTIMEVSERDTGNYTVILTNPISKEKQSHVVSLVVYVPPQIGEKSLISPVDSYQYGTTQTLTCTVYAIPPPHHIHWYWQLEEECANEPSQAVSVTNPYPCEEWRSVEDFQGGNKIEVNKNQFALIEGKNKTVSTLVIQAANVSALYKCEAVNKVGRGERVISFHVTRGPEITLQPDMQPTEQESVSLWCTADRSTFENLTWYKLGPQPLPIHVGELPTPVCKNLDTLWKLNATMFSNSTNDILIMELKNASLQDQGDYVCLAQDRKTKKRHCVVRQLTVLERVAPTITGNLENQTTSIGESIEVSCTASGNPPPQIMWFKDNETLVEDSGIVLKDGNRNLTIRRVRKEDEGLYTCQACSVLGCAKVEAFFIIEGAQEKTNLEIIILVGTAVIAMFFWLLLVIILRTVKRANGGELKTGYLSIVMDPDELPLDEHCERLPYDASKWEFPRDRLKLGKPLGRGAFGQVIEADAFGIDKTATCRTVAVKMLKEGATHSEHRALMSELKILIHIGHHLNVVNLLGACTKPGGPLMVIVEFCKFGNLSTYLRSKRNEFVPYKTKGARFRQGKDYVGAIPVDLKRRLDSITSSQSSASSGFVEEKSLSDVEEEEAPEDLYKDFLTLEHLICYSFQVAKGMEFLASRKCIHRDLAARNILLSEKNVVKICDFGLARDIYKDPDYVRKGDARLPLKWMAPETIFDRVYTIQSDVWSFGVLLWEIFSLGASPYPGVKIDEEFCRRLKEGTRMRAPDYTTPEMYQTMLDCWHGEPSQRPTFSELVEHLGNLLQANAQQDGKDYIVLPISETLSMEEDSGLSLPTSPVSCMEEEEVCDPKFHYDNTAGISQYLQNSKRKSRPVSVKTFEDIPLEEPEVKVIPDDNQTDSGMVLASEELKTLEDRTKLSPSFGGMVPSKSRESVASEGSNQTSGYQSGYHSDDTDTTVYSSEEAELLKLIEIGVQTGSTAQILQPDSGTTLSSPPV

[17] = Maximum plasma concentration of compound was determined in mouse after 5 mg/kg (i.v.) and 6 mg/kg (p.o.) administration; type: ADME, organism-based; details: po; summary of the method: as §1

Row | IC50 [1] | inhibition [2] | ED50 [3] | ED90 [3] | inhibition [4] | clearance [5] | half-life [6] | bioavailability [7] | Vd [8] | Vd [9] | Tmax [10] | half-life [11] | Tmax [12] | bioavailability [13] | Cmax [14] | clearance [15] | IC50 [16] | Cmax [17] | Structure (SMILES)
1 | 7 nM | < 10% | 8.5 mg/kg | 12.5 mg/kg | 48% |  |  |  |  |  |  |  |  |  |  |  |  |  | COc1cc(-c2nn([C@H]3CC[C@H](N4CCN(C)CC4)CC3)c3ncnc(N)c23)ccc1NC(=O)c1cc2ccccc2o1
2 | 8 nM | > 90% | 1.5 mg/kg | 6 mg/kg | > 90% | 28.3 mL/min/kg | 10 h | 32% | 25 L/kg | 25 L/kg | 24 h | 45 h | 8 h | 30% | 74 ng/mL | 11.7 mL/min/kg | > 50000 nM | 51 ng/mL | COc1cc(-c2nn([C@H]3CC[C@H](N4CCN(C)CC4)CC3)c3ncnc(N)c23)ccc1NC(=O)c1cc2ccccc2n1C
3 | 6 nM | 33% | 7 mg/kg | 12.5 mg/kg | 79% |  |  |  |  |  |  |  |  |  |  |  |  |  | COc1cc(-c2nn([C@H]3CC[C@H](N4CCN(C)CC4)CC3)c3ncnc(N)c23)ccc1NC(=O)c1cc2ccccc2[nH]1
4 | 10 nM |  |  |  |  |  |  |  |  |  |  |  |  |  |  |  |  |  | COc1cc(-c2nn([C@H]3CC[C@H](N4CCN(C)CC4)CC3)c3ncnc(N)c23)ccc1NCc1ccco1

Row | Structure (SMILES) | IC50 [1] | inhibition [2] | ED50 [3] | ED90 [3] | inhibition [4] | clearance [5] | half-life [6] | bioavailability [7] | Vd [8] | Vd [9] | Tmax [10] | half-life [11] | Tmax [12] | bioavailability [13] | Cmax [14] | clearance [15] | IC50 [16] | Cmax [17]
5 | COc1cc(-c2nn([C@H]3CC[C@H](N4CCN(C)CC4)CC3)c3ncnc(N)c23)ccc1NC(=O)OCc1ccccc1 |  | 14% | 3 mg/kg | 14 mg/kg | 51% |  |  |  |  |  |  |  |  |  |  |  |  | 
